Screening data from PubChem.
STAT1 act = STAT1 signaling activation; 2.6% of 200,000 active; activation (% of control), % at 5.5 µM; NIH 3T3 STAT1-luciferase reporter, IFN-gamma, luminescence; 100% = IFN-gamma alone, no compound; AID 932;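 active = activation above the screen-wide mean activation plus 3 SD, cut at about 130% in these data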;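 also: raw ratio to IFN-gamma control signal so 100% means no change and 0% no light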
FLuc stim CS = affects firefly luciferase, flagging false hits in luciferase stimulation screens | ATPlite luciferase biochemical, luminescence, 10 min; 0 = ATP-free wells, 1 = DMSO control | activation factor at 10 µM | 200,000 tested, under 10 active;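 active = luciferase activation factor, scaled between plate controls, of at least 2 with compound at 10 µM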
Target sequence (P08659 whole entry, looked up): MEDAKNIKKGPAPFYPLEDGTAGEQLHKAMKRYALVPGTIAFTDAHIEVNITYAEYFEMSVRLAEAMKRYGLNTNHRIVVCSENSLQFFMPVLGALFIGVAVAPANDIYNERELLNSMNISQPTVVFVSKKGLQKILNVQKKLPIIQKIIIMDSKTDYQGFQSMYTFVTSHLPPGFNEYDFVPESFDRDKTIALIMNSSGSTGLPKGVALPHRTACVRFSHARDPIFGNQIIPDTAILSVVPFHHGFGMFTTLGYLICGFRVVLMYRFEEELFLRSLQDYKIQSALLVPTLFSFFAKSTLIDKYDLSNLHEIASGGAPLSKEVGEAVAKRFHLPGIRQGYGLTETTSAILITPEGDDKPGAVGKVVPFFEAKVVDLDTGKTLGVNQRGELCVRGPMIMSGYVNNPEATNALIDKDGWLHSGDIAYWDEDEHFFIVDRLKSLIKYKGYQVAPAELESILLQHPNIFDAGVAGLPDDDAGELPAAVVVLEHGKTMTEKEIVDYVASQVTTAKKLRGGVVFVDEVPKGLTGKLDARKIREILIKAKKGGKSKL
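Material: luciferase plus luciferin reagent, cell-free. Medium: PBS buffer for ATP. Also added: ATP substrate, dispensed from a 10.24 µM working solution in PBS. Doses: test compounds dosed from 2 mM stocks in 100% DMSO. Incubation: 10 min post-reagent at room temperature. Technique: light output (luminescence). Read-out basis: luminescence gain marking luciferase activators.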
Pf gametocyte = inhibitors of late stage P. falciparum gametocyte viability; 0.065% of 150,000 active; inhibition, % at 10.9 µM; P. falciparum stage V gametocytes, ATP luminescence, 24 h;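 active = inhibition above the mean plus 3 SD of compounds within the control limits, set per campaign, cut at about 38% in these data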;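 also: 0% = DMSO wells and 100% = medium only without gametocytes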
FLuc inhib CS = inhibits firefly luciferase, flagging false hits in luciferase inhibition screens | inhibition, % at 10 µM | P08659 | ATPLite firefly luciferase biochemical luminescence, 10 min | 1.5% of 200,000 active | AID 1006;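 active = inhibition above about 50% when tested at 10 µM, limit read from the data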
NF-kB neuron act = compounds increasing NF-kB expression in human neuronal cells; AID 1239; fold change at 12.5 µM; NF-kB reporter expression; hits give high values; 1.6% of 190,000 active; in the data active = fold change above about 3.3
APP 5'UTR act = APP 5'UTR luciferase reporter activation; SH-SY5Y APP 5'UTR luciferase reporter, luminescence; zero percent = DMSO vehicle wells; activation, % at 2 µM; 1% of 190,000 active;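 active = activation above a set limit, based on mean plus 3 SD of controls, cut at about 140% in these data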
Numbers without * were called inactive; x = not tested or not shown. Rows were chosen to be rich in hits. Some 3.5% of all compounds tested hit in one or more screens of this group.

SMILES | STAT1 act | FLuc stim CS | Pf gametocyte | FLuc inhib CS | NF-kB neuron act | APP 5'UTR act
Cc1ccc(C)c(OCC(=O)O/N=C(\N)c2ccccn2)c1 | 135* | 1 | x | 2 | 6.2* | 112
OCC[C@H]1C[C@@H](O)[C@H](O)[C@]2(CCc3ccccc3O2)O1 | x | x | -2 | x | x | x
c1ccc(CSCc2cn3ccsc3n2)cc1 | 132* | 1 | x | 1 | 8.9* | 64
CCOC(=O)c1cc(-c2ccc3c(c2)OCCO3)n[nH]1 | 103 | 0.4 | 3 | 60* | 4.5* | 113
CN(C(=O)c1ccc(COc2ccccc2Br)o1)c1ccccc1 | 94 | 1 | -8 | -3 | 1.1 | 17
C/C(=N\NC(=O)c1ccc(Cl)cc1)c1cccc(NC(=O)c2cccnc2)c1 | 103 | 0.4 | x | 63* | 1.1 | -7
CCC(C)(C)n1nnnc1C(c1cc2cc(C)cc(C)c2[nH]c1=O)N1CCN(C(=O)c2ccco2)CC1 (centres undefined) | 106 | 1 | x | -1 | 0.94 | 6
CCOc1ccc(NC(=O)Nc2cc(C)ccc2F)cc1 | 129* | 0.8 | -15 | 20 | 2.4 | 131
Cc1cccc(NC(=S)NNC(=O)c2csc(C)c2)c1 | 98 | 0.4 | -2 | 57* | 2.6 | 61
C[C@@]12C(=O)N(Cc3ccccc3)CC(=O)N1[C@H](/C=C/c1ccccc1)[C@@H]1C(=O)N(c3ccccc3)C(=O)[C@@H]12 | x | x | 9 | x | x | x
Cc1ccc(OCCn2cnc3ccccc3c2=O)c([N+](=O)[O-])c1 | 136* | 1 | 2 | -1 | 1.9 | 105
CCOC(=O)C(C)N1C(=O)S/C(=C/c2cc(C)n(-c3ccccn3)c2C)C1=O (centres undefined) | 126 | 0.8 | x | 15 | 1.8 | 140*
CN1CCN(c2ccc([N+](=O)[O-])cc2C(=O)c2ccc(Br)cc2)CC1 | 106 | 1 | 8 | -1 | 1.2 | -69
CCCC[C@@H](CN[C@H](C)CNC)NCC1CCC(C(C)(C)C)CC1 (some centres undefined) | x | x | -6 | x | x | x
O=C(Cc1cccs1)N/N=C/c1ccccc1 | x | x | -26 | x | x | x
Cc1ccc(C(=O)Nc2cc3c(cc2Cl)OCCCO3)cc1 | 155* | 0.7 | x | 29 | 4.1* | 118
O=C(c1ccco1)N1CCN(C(=O)N2c3ccccc3Sc3ccccc32)CC1 | 101 | 1 | -1 | 0 | 4.7* | -93
c1coc(-c2nnc(-c3ccc4c(c3)OCO4)o2)c1 | 133* | 0.6 | x | 38 | 2.6 | 88
Cc1nc(C(C)NC(=O)CCc2nnc(CCCc3ccccc3)o2)c(C)s1 (centres undefined) | 149* | 1 | -6 | -4 | 3.2 | 38
Nc1cc(-c2nc3ncccc3o2)ccc1Cl | 130* | 0.7 | 2 | 32 | 2.5 | 83
COc1ccc(/C=N/NC(=O)c2ccoc2C)cc1COc1c(C)cccc1C | 106 | 1.1 | x | -6 | 3 | 22
O=C(Cc1sc(Nc2ccccc2)nc1-c1ccccc1)NCc1ccccn1 | 130* | 1 | 14 | 2 | 1.4 | 8
O=C(Nc1ccc(Cl)cc1)c1ccc2nsnc2c1 | 150* | 0.8 | -16 | 16 | 3.3* | 95
Cc1ccsc1C(=O)OCc1csc(-c2ccccc2)n1 | 99 | 0.5 | 7 | 48 | 9.4* | 195*
CCOC(=O)N1CCN(C(=O)CSc2nnc(-c3ccc(C(C)(C)C)cc3)o2)CC1 | 87 | 0.5 | x | 53* | 1.2 | 7
SMILES | STAT1 act | FLuc stim CS | Pf gametocyte | FLuc inhib CS | NF-kB neuron act | APP 5'UTR act
O=C(/C(N=Nc1cccc(C(F)(F)F)c1)=C(/O)c1cccs1)C(F)(F)F | x | x | -10 | x | x | x
COC(=O)c1ccccc1Nc1ccnc(Cl)n1 | x | x | 6 | x | x | x
COc1ccc(OC)c(NC2c3ccccc3C(=O)N2c2cccnc2)c1 (centres undefined) | 100 | 1.1 | x | -7 | 0.83 | -10
O=C(CN1CCN(C2CCCCC2)CC1)c1ccc2cc[nH]c2c1 | 104 | 1 | x | -4 | 0.96 | -5
CCC(=O)Nc1cccc(C(=O)/C=C/c2ccc(F)cc2)c1 | 102 | 0.8 | -3 | 19 | 3.8* | 22
COc1ccc(S(=O)(=O)Nc2c(O)ccc3ccccc23)cc1OC | x | x | -23 | x | x | x
O=C(CN1CCN(Cc2ccccc2)CC1)Nc1ccccc1-c1ccccc1 | 92 | 1.1 | x | -6 | 0.97 | 1
N#C/C(=C/c1ccc(N2CCOCC2)o1)c1ccc(Br)cc1 | 115 | 1 | x | 2 | 2 | -10
CCc1n[n+](CC(=O)c2ccccc2)c(N)s1 | 45 | 0.3 | -9 | 70* | 1.1 | 142*
Cc1c(-c2ccccn2)c(=O)[nH]n1-c1ccc(F)cc1 | 105 | 0.4 | x | 61* | 3.8* | 125
CC(C)(C)S(=O)(=O)c1cnc2c(-c3ccsc3)cnn2c1N | 132* | 0.9 | 22 | 8 | 1 | 85
C=CCSc1ncc(-c2ccccc2)cn1 | 136* | 0.9 | 4 | 8 | 2.2 | 19
CC(C)n1cnc2cc(NCc3ccco3)ccc21 | 114 | 0.4 | x | 58* | 1.1 | 21
COc1ccc(-n2ncc3c(N4CCN(c5cc(C)ccc5C)CC4)ncnc32)cc1 | 104 | 1 | x | -4 | 1.1 | -3
CN(C)C(=O)CCc1nc(-c2ccc(C(C)(C)C)cc2)no1 | 108 | 0.5 | -3 | 52* | 2.8 | 71
CCc1cc2c(=O)c(-c3ccc4c(c3)OCCO4)coc2cc1OC(=O)c1ccco1 | 107 | 0.7 | -18 | 30 | 2.9 | 141*
CC(=O)c1sc(NC(=O)c2ccc(C)c(C)c2)nc1C | 147* | 0.7 | x | 31 | 2.9 | 172*
O=[N+]([O-])c1ccc(S(=O)(=O)Nc2nc(-c3ccccc3)cs2)cc1 | x | x | -11 | x | x | x
COc1cc(SC)ccc1C(=O)NCCOc1ccc(F)cc1 | 135* | 1 | x | -4 | 3.2 | 53
COc1ccc(-n2c(C)cc(/C=C3\C(=O)NN(c4ccccc4)C3=O)c2C)cc1 | 104 | 0.4 | x | 55* | 1.5 | 34
CCOc1ccc(C(=O)Nc2nnn(CC)n2)cc1 | 116 | 0.4 | x | 60* | 2.1 | 64
CCCCc1ccc(NC(=S)N2CCN(c3ncccn3)CC2)cc1 | 97 | 1 | x | 0 | 1 | 28
CCOc1ccc(-c2nnc(N)s2)cc1 | 113 | 0.4 | x | 58* | 2 | 38
O=C1Oc2ccccc2C(=O)/C1=C\N1CCN(c2ccccc2)CC1 | 100 | 1.1 | -12 | -8 | 1 | 7
CCCCOc1ncnc2c1[nH]c1ccc(OCC)cc12 | 100 | 1 | x | 2 | 1.5 | 0
CCOc1ccc(-c2nc(-c3cccs3)c(CC(=O)O)s2)cc1OC | 112 | 0.3 | -30 | 68* | 1.7 | -7
Fc1cccc(/C=N/N=C/c2cccc(F)c2)c1 | 147* | 1 | -5 | 5 | 1.1 | 38
COc1ccc(C(=O)Nc2cc(OC)nc(OC)n2)cc1 | 138* | 0.2 | x | 76* | 7.2* | 140*
CC(Oc1ccccc1)C(=O)NC1=NCCS1 (centres undefined) | 134* | 0.9 | 17 | 7 | x | 58
C/C(=N\Nc1nccnc1Cl)c1ccc(O)c(C)c1 | x | x | 12 | x | x | x
